The target of series [1] is T1, Free fatty acid receptor 1 (Homo sapiens, UniProt O14842). Put plainly: Agonist activity at human GPR40 expressed in CHO cells assessed as calcium influx by FLIPR assay in presence of 0.1 % BSA. In kind it is functional, cell-based.
Series [2] concerns the target T1, Free fatty acid receptor 1. Put plainly: Displacement of 3-[4-({2',6'-dimethyl-6-[(4-[3H])phenylmethoxy]biphenyl-3-yl}methoxy)phenyl]propanoic acid from human GPR40 expressed in CHO membranes after 90 mins by liquid scintillation counting in presence of 0.2 % BSA. In kind it is cell membranes.
Series [3] concerns the target Free fatty acid receptor 1 (Rattus norvegicus, UniProt Q8K3T4). Put plainly: Displacement of 3-[4-({2',6'-dimethyl-6-[(4-[3H])phenylmethoxy]biphenyl-3-yl}methoxy)phenyl]propanoic acid from rat GPR40 expressed in CHO membranes after 90 mins by liquid scintillation counting in presence of 0.2 % BSA. In kind it is cell membranes, Membrane.
Series [4] in a line: Terminal half life in fasted dog at 1 mg/kg, po. The format is ADME, organism-based, Canis lupus familiaris. On the set-up: dose 1 mg/kg, route oral. The note with it: in vivo, read-out: t1/2lambda (converted). Summed up:
(§1)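 Dogs given 0.5 mg/kg iv or 1 mg/kg po, with plasma PK parameters derived. Cmax and AUC are reported as anhydrous-compound equivalents. Means of n = 4 dogs.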

Series [5] can be described thus: Terminal half life in fasted Crl:CD(SD) rat at 3 mg/kg, po. The note with it: in vivo, read-out: t1/2lambda (converted). Details: dose 3 mg/kg, route oral. The format is ADME, organism-based. Summed up: (§2)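 Rats dosed at 1 mg/kg iv or 3 mg/kg po, with plasma sampling for PK parameters. Cmax and AUC are expressed as anhydrous-compound equivalents. Values are means of n = 3 rats.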

The nature of series [6]: Clearance in fasted dog at 0.5 mg/kg, iv. The format is ADME, organism-based, Canis lupus familiaris. Details: dose 0.5 mg/kg, route intravenous. The settings on record: in vivo. Put shortly:
as §1

The nature of series [7]: Volume of distribution at steady state in fasted Crl:CD(SD) rat at 1 mg/kg, iv. The settings on record: in vivo, read-out: Vdss. On the set-up: dose 1 mg/kg, route intravenous. The format is ADME, organism-based. Put shortly: as §2
For series [8], the target named is T2, Free fatty acid receptor 2 (Homo sapiens, UniProt O15552).
T2 sequence (O15552 whole entry): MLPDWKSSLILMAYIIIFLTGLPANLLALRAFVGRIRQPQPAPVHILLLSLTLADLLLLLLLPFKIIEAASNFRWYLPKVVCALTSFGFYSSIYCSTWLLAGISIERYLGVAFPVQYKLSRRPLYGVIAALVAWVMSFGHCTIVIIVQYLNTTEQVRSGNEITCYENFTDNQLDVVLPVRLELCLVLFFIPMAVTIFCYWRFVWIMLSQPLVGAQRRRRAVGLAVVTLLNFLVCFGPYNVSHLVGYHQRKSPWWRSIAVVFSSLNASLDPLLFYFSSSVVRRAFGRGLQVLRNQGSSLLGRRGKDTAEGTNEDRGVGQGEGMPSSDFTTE
Put plainly: Agonist activity at human GPR43 expressed in 293 cells assessed as cAMP accumulation after 30 mins by Alphascreen method. In kind it is functional, cell-based, HEK293. A general note: Cyclic AMP is a second messenger, typically raised through Gs and lowered through Gi signalling.

For series [9], the target named is T3, Free fatty acid receptor 4 (Homo sapiens, UniProt Q5NUL3).
T3 sequence (Q5NUL3 whole entry): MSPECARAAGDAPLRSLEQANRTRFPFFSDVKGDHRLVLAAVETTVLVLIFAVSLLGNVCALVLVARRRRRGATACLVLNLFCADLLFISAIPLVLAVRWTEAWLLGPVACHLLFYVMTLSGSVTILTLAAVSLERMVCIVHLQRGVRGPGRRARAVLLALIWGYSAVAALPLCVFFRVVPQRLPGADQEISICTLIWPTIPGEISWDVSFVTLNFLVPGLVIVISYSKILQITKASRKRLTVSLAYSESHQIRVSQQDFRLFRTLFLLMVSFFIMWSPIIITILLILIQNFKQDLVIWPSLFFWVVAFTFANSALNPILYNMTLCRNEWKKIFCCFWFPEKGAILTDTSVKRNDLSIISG
Put plainly: Agonist activity at human GPR120 expressed in CHO cells assessed as calcium influx after 30 mins by FLIPR assay. The format is functional, cell-based.

Series [10] in a line: Cmax in fasted dog at 1 mg/kg, po. The format is ADME, organism-based, Canis lupus familiaris. Details: dose 1 mg/kg, route oral. The note with it: in vivo. Put shortly:
as §1

Series [11] is described as follows: AUC (0 to 24 hrs) in fasted Crl:CD(SD) rat at 3 mg/kg, po. In kind it is ADME, organism-based. Details: time < 24 hr, dose 3 mg/kg, route oral. The settings on record: plasma. Put shortly: as §2
Series [12] in a line: Terminal half life in fasted dog at 0.5 mg/kg, iv. The settings on record: in vivo, read-out: t1/2lambda (converted). In kind it is ADME, organism-based, Canis lupus familiaris. Details: dose 0.5 mg/kg, route intravenous. Summed up:
as §1

Series [13] concerns Rattus norvegicus. Put plainly: Antidiabetic activity in Wistar fatty rat assessed as reduction in blood glucose excursion at 0.3 to 3 mg/kg, po administered 1 hr prior glucose challenge as single dose by OGTT. In kind it is functional, organism-based. Put shortly:
(§3)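 Female Wistar fatty rats got a single oral dose of 0.3–3 mg/kg 1 h before a 1 g/kg oral glucose challenge (OGTT). Plasma glucose and insulin were followed over time. Read-outs were incremental AUC0–120 min for glucose and AUCpre–30 min for insulin. Means ± SD, n = 6; compared with vehicle control by one-tailed Williams' test.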

A short description of series [14]: Cmax in fasted Crl:CD(SD) rat at 3 mg/kg, po. The settings on record: in vivo. Details: dose 3 mg/kg, route oral. The format is ADME, organism-based. Summed up:
as §2

Series [15] in a line: Tmax in fasted Crl:CD(SD) rat at 3 mg/kg, po. The format is ADME, organism-based. On the set-up: dose 3 mg/kg, route oral. The note with it: in vivo. Put shortly: as §2
Series [16] relates to Rattus norvegicus. In words: Antidiabetic activity in po dosed Wistar fatty rat assessed as augmentation of insulin secretion at administered 1 hr prior glucose challenge as single dose by OGTT. The settings on record: read-out: MED. The format is functional. Summed up: as §3
A short description of series [17]: Oral bioavailability in fasted dog at 1 mg/kg. The format is ADME, organism-based, Canis lupus familiaris. The settings on record: in vivo. Put shortly: as §1
The nature of series [18]: Terminal half life in fasted Crl:CD(SD) rat at 1 mg/kg, iv. In kind it is ADME, organism-based. On the set-up: dose 1 mg/kg, route intravenous. The note with it: in vivo, read-out: t1/2lambda (converted). Put shortly:
as §2

Series [19] concerns Rattus norvegicus. Put plainly: Antidiabetic activity in po dosed Wistar fatty rat assessed as reduction in blood glucose excursion at administered 1 hr prior glucose challenge as single dose by OGTT. In kind it is functional. The note with it: read-out: MED. Put shortly: as §3
A short description of series [20]: Volume of distribution at steady state in fasted dog at 0.5 mg/kg, iv. The note with it: in vivo, read-out: Vdss. Details: dose 0.5 mg/kg, route intravenous. In kind it is ADME, organism-based, Canis lupus familiaris. Put shortly:
as §1

The nature of series [21]: AUC (0 to 24 hrs) in fasted dog at 1 mg/kg, po. In kind it is ADME, organism-based, Canis lupus familiaris. The note with it: plasma. Details: time < 24 hr, dose 1 mg/kg, route oral. Summed up: as §1
Series [22] in a line: Oral bioavailability in fasted Crl:CD(SD) rat at 3 mg/kg. The format is ADME, organism-based. The note with it: in vivo. Put shortly: as §2
Series [23] in a line: Tmax in fasted dog at 1 mg/kg, po. In kind it is ADME, organism-based, Canis lupus familiaris. Details: dose 1 mg/kg, route oral. The note with it: in vivo. Put shortly: as §1
For series [24], the target named is T4, Free fatty acid receptor 3 (Homo sapiens, UniProt O14843).
T4 sequence (O14843 whole entry): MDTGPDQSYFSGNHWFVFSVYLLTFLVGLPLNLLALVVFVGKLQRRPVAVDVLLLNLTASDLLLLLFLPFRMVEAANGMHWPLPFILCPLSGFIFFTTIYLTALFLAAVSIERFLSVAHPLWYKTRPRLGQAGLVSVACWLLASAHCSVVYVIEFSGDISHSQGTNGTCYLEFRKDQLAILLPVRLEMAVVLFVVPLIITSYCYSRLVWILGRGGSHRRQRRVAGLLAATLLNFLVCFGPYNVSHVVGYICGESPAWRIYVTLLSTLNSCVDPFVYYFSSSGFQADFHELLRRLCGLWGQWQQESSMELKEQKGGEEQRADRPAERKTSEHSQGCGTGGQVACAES
Put plainly: Agonist activity at human GPR41 expressed in 293 cells assessed as cAMP accumulation after 30 mins by Alphascreen method. The format is functional, cell-based, HEK293.

Series [25] concerns Rattus norvegicus. In words: Antidiabetic activity in Wistar fatty rat assessed as augmentation of insulin secretion at 0.3 to 3 mg/kg, po administered 1 hr prior glucose challenge as single dose by OGTT.
A short description of series [26]: Clearance in fasted Crl:CD(SD) rat at 1 mg/kg, iv. Details: dose 1 mg/kg, route intravenous. The format is ADME, organism-based. The settings on record: in vivo. Summed up: as §2

The values below come from ChEMBL document CHEMBL2176869, “Discovery of TAK-875: A Potent, Selective, and Orally Bioavailable GPR40 Agonist” (ACS Med Chem Lett, 2010).

Molecules are shown by their SMILES. The source made the active and inactive calls. The rule behind the calls is not given here.

Free fatty acid receptor 1 (Rattus norvegicus, UniProt Q8K3T4), sequence (Q8K3T4 whole entry): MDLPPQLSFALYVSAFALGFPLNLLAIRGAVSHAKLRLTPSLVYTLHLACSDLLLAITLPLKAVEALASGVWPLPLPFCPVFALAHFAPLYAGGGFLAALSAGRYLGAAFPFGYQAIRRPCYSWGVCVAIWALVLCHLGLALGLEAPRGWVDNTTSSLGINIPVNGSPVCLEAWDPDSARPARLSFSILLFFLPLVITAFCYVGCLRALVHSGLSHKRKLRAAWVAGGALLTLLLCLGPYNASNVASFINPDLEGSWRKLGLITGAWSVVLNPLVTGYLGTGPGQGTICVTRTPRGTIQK
T1 sequence (O14842 whole entry): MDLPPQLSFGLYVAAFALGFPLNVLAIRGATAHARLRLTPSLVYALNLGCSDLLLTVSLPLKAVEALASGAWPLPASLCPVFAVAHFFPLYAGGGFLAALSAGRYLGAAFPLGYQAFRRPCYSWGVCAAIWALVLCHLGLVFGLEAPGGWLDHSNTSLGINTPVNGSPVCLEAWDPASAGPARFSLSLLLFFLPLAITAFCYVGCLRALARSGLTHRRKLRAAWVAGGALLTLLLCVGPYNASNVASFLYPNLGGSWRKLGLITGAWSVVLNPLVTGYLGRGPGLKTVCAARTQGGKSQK

Regarding `Cc1cccc(C)c1-c1cccc(COc2ccc3c(c2)CCCCC3CC(=O)O)c1` (centres undefined), in series [1], the EC50 was found to be 540 nM. For the same compound, the Ki is 2400 nM in [2] and over 10000 nM in series [3].

In the case of `Cc1cccc(C)c1-c1cccc(COc2ccc3c(CC(=O)O)coc3c2)c1`, in series [1], the EC50 was 1700 nM. The Ki in series [2] and in [3] was over 10000 nM each time.

Turning to `Cc1cc(OCCCS(C)(=O)=O)cc(C)c1-c1cccc(COc2ccc3c(c2)OC[C@H]3CC(=O)O)c1.O`, the half-life was 7.5 h in [4], 4.1 h in [5], 5.9 h in series [12] and 4.7 h in series [18]. The clearance is 0.496 mL/min/kg in series [6] and 0.569 mL/min/kg in [26]. The figures for the Vd in series [7] and in series [20] were 0.208 L/kg and 0.225 L/kg, respectively. The EC50 in series [8], in [9] and in series [24] was over 10000 nM each time. Further, the Cmax in series [10] amounted to 3290 ng/mL; in series [14], 5770 ng/mL. For the same compound, the area under the curve AUC(0-t) at 24 h in [11] came to 65000 ng·h/mL; in [21] it was 29400 ng·h/mL. In addition, the outcome in [13] and in series [25] was Active. The Tmax in series [15] worked out at 1 h; in [23], 2 h. Moreover, the minimal effective dose in [16] and in [19] was 1 mg/kg in each case. Moreover, the bioavailability was 92.4% in [17] and 76% in [22]. Moreover, the Ki in [3] came to 140 nM.

For the compound `Cc1cccc(C)c1-c1cccc(COc2ccc3c(c2)CCCC3CC(=O)O)c1` (centres undefined), the EC50 in [1] is 23 nM. Besides, the inhibition constant (Ki) in [2] is 59 nM; in [3] it was 3700 nM.

As to `Cc1cc(OCCCS(C)(=O)=O)cc(C)c1-c1cccc(COc2ccc3c(c2)OC[C@@H]3CC(=O)O)c1`, in series [3], the Ki is 1600 nM.

Turning to `Cc1cccc(C)c1-c1cccc(COc2ccc3c(c2)CCC3CC(=O)O)c1` (centres undefined), in series [1], the EC50 was determined as 28 nM. Moreover, the Ki is 210 nM in series [2] and 520 nM in [3].

In the case of `Cc1cccc(C)c1-c1cccc(COc2ccc3c(c2)OCCC(C(=O)O)C3)c1` (centres undefined), the concentration giving a half-maximal response (EC50) in series [1] turned out to be 49 nM. The values for the inhibition constant Ki in [2] and in series [3] were 270 nM and over 10000 nM, respectively.

On to `Cc1cccc(C)c1-c1cccc(COc2ccc(CCC(=O)O)c(F)c2)c1`, for which, in series [3], the Ki worked out at 54 nM.

On to `Cc1cccc(C)c1-c1cccc(COc2ccc3c(c2)OCC3CC(=O)O)c1` (centres undefined), for which the EC50 in [1] worked out at 22 nM. Moreover, the values for the Ki in [2] and in [3] were 170 nM and 1100 nM, respectively.

As a reminder, the EC50 is the concentration giving half of the maximal effect. By Ki is commonly meant a measure of affinity in units of concentration, obtained from inhibition or displacement. The term clearance denotes a measure of how efficiently the substance is removed, as volume per time. One may read the Cmax as the highest concentration seen after dosing. By AUC(0-t) is commonly meant the area under the concentration-time curve up to a stated or last time point. Lower therefore signals low exposure. In general, Tmax refers to the time from dosing to the highest level. The term bioavailability denotes dose-corrected exposure relative to a reference, in per cent. The low end stands for poor availability, the high end for good availability.
